# Laboratory results reported in ChEMBL document CHEMBL1144494, “Synthesis of diverse analogues of Oenostacin and their antibacterial activities” (Bioorg Med Chem, 2007).
# Legend:
# [1] = tested on: Staphylococcus aureus; assay: Antibacterial activity against Staphylococcus aureus; assay type: functional, organism-based
# Method in brief: (§1)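 Twofold serial broth dilution in nutrient broth across eight tubes, with broth alone as control. Each tube received 10 µl of diluted log-phase culture at a titre of 10^4 cfu/ml. Incubation at 37 °C, with growth read by turbidity. EC50 values are means of three experiments run in triplicate.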
# [2] = tested on: Staphylococcus epidermidis; assay: Antibacterial activity against Staphylococcus epidermidis; assay type: functional, organism-based; method in brief: as §1
Structure (SMILES),EC50 [1] [µM],EC50 [2] [µM]
COc1cc(O)cc(C(=O)O)c1C=O,> 5,2.55
O=C(O)CCCC(=O)c1ccc(O)c(O)c1O,2.08,1.04
COC(=O)c1cc(O)cc(OC)c1C=O,4.76,2.38
O=C(O)/C=C/c1cc(O)c(O)c(O)c1,1.26,0.63
O=C(O)/C=C/c1ccc(O)c(O)c1 [CAFFEIC ACID],2.78,2.78
Cc1cc(O)cc(O)c1 [ORCINOL],4.03,4.03
Oc1cccc(O)c1O [PYROGALLOL],0.49,0.99

# Further lines, results first:
EC50 [1] [µM],EC50 [2] [µM],Structure (SMILES)
1.64,1.64,Cc1cc(O)c(C=O)c(O)c1
> 5,1.37,O=Cc1c(O)cc(O)cc1C(=O)O
2.96,1.48,CC(=O)c1cc(O)c(O)c(O)c1
0.67,0.67,O=C(O)c1cc(O)cc(O)c1CO
0.12,0.12,COC(=O)CC/C=C/c1c(O)cc(C(=O)O)cc1O [OENOSTACIN]
